Measurements as given in publication PMC11397428 (Science Advances, 2024).
≈ marks a conversion by molar mass, not a printed value. Where a SMILES comes first, the peptide text is derived from it. The star is where a group is joined. Phenylacetyl(4-Ph) = O=C(Cc1ccc(-c2ccccc2)cc1)*

Tests used:
[1] = system: BMDMs; assay: Endocytosis mode of FITC-BLKR with endocytosis inhibitors; assay type: cell-based, mouse; conditions: FITC-BLKR 16 μM, 15 min; EIPA 50 μM, CPZ 40 μM, Filipin III 5 μg ml^−1; n = 3
[2] = system: MRE-induced ALI; assay: Comparison with ceftazidime in MRE-infected mice; assay type: in vivo, mouse; conditions: ceftazidime/avibactam 32/8 mg kg^−1 subcutaneous every 12 hours; n = 12
[3] = Pulmonary biodistribution of FITC-labeled peptide, CLSM; assay type: in vivo, mouse; conditions: 128 μM, 50 μl intratracheal, 1 h
In short: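 Acute lung injury induced in BALB/c mice by intratracheal LPS (10 mg kg^−1). FITC-labelled peptide (128 μM, 50 μl) then given intratracheally, n = 3. Lungs taken 1 hour after dosing. Sections stained for CD68 (macrophages) with DAPI counterstain and imaged by confocal microscopy.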

[4] = system: bone marrow–derived macrophages (BMDMs); assay: M2 macrophage polarization of BMDMs, CD206/CD86 flow cytometry; assay type: cell-based, mouse; conditions: M1 positive control LPS 10 ng ml^−1 and IFN-γ 20 ng ml^−1
[5] = system: red blood cells (RBCs); assay: Hemolysis assay; assay type: cell-based, New Zealand rabbit; conditions: 3 hours, 37°C, PBS; for hemolytic activity: 256 μM, n = 9
In short: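 Freshly drawn rabbit blood diluted tenfold in PBS. RBCs pelleted and washed eight times with PBS. Peptide stocks made in PBS at 512 μM and diluted twofold six times. RBCs incubated with peptide for 3 hours at 37°C; 1% Triton X-100 as positive control, PBS as negative control. Samples spun at 10,000 rpm for 10 min; hemolysis calculated from supernatant absorbance at 570 nm.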

[6] = system: human bronchial epithelial cells (BEAS-2B); assay: Cytocompatibility, MTT assay; assay type: cell-based; conditions: 24-hour coincubation
In short: (§1)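 Cell lines grown with 10% FBS and 1% penicillin-streptomycin. Seeded at 1 × 10^4 cells per well and allowed 24 hours to attach. Medium then replaced with fresh medium containing test peptide at a range of concentrations. Viability read by MTT after 24 hours of co-incubation.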

[7] = system: human embryonic kidney (HEK) 293T; assay: Cytocompatibility, MTT assay; assay type: cell-based; conditions: 24 h, n = 9
In short: as §1

[8] = system: HS-5 (human marrow stromal cells); assay: Cytocompatibility, MTT assay; assay type: cell-based; conditions: 24 h, n = 9
In short: as §1

[9] = system: RAW264.7; assay: Cytocompatibility, MTT assay; assay type: cell-based, murine; conditions: 24 h, n = 9
In short: as §1

[10] = system: DC2.4; assay: Cytocompatibility, MTT assay; assay type: cell-based, murine; conditions: 24 h, n = 9
In short: as §1

[11] = system: multidrug-resistant Escherichia coli (MRE); assay: MIC against MRE; assay type: cell-based; conditions: n = 3 biologically replicates
[12] = Pharmacokinetic study of SPRAY-BLKR-NPs in ALI mice; assay type: in vivo, mouse
[13] = system: healthy mice; assay: Immunomodulation and toxicity in healthy mice; assay type: in vivo, mouse

Molecule: CCCCC[C@@H](O)[C@H]1C(=O)O[C@H](C)[C@@H](O)/C=C/C=C/C=C/C=C/C=C(\C)[C@@H](O)C[C@H](O)C[C@H](O)C[C@H](O)C[C@H](O)C[C@H](O)C[C@@H]1O [Filipin III]
- loss of BLKR uptake quantified by FITC intensity [1]: 43.01%

Molecule: CCN(c1nc(N)c(C(=O)NC(=N)N)nc1Cl)C(C)C [EIPA, ethyl-isopropyl-amiloride]
- loss of BLKR uptake quantified by FITC intensity [1]: 22.14%

Molecule: CC(C)(O/N=C(\C(=O)N[C@@H]1C(=O)N2C(C(=O)[O-])=C(C[n+]3ccccc3)CS[C@H]12)c1csc(N)n1)C(=O)O [Ceftazidime]
- 2-day survival rate [2]: 58.3%

Molecule: CC(C)C[C@H](N)C(=O)N[C@@H](CCCCN)C(=O)N[C@@H](CCCNC(=N)N)C(=O)N[C@H](C(=O)N[C@@H](Cc1c[nH]c2ccccc12)C(=O)N[C@@H](CCCCN)C(=O)N[C@@H](CCCNC(=N)N)C(=O)O)C(C)C [LKR] (H-LKRVWKR-OH)
- accumulation in injured lung tissue [3]: extremely little accumulation

Molecule: lipopolysaccharide [LPS]
- CD86+ macrophage in the total population [4]: more than 80%

Molecule: CN(C)CCCN1c2ccccc2Sc2ccc(Cl)cc21 [CPZ, chlorpromazine]
- loss of BLKR uptake quantified by FITC intensity [1]: 24.47%

Molecule: CC[C@H](C)[C@H](NC(=O)[C@H](CCCCN)NC(=O)[C@H](Cc1ccccc1)NC(=O)[C@H](Cc1ccccc1)NC(=O)Cc1ccc(-c2ccccc2)cc1)C(=O)N[C@H](C(=O)N[C@@H](CCCCN)C(=O)N[C@H](C(=O)N[C@@H](C)C(=O)N[C@@H](CCCCN)C(=O)O)C(C)C)[C@@H](C)CC [BKII] ({Phenylacetyl(4-Ph)}-FFKIIKVAK-OH)
- hemolytic activity [5]: no detectable hemolytic activity
- cytotoxicity toward BEAS-2B [6]: no notable cytotoxicity

Molecule: CC[C@H](C)[C@H](NC(=O)[C@H](CC(C)C)NC(=O)[C@H](CCCNC(=N)N)NC(=O)[C@H](Cc1ccccc1)NC(=O)[C@H](Cc1ccccc1)NC(=O)Cc1ccc(-c2ccccc2)cc1)C(=O)N[C@@H](CCCNC(=N)N)C(=O)N[C@@H](Cc1ccc(O)cc1)C(=O)N[C@@H](CCSC)C(=O)N[C@@H](C)C(=O)N[C@@H](CCCCN)C(=O)O [BRLI] ({Phenylacetyl(4-Ph)}-FFRLIRYMAK-OH)
- hemolysis rate ([5]; 128 μM): 7.49%

Molecule: CC(C)C[C@H](NC(=O)[C@H](Cc1ccccc1)NC(=O)[C@H](Cc1ccccc1)NC(=O)Cc1ccc(-c2ccccc2)cc1)C(=O)N[C@@H](CCCCN)C(=O)N[C@@H](CCCNC(=N)N)C(=O)N[C@H](C(=O)N[C@@H](Cc1c[nH]c2ccccc12)C(=O)N[C@@H](CCCCN)C(=O)N[C@@H](CCCNC(=N)N)C(=O)O)C(C)C [BLKR] ({Phenylacetyl(4-Ph)}-FFLKRVWKR-OH)
- hemolytic activity [5]: no detectable hemolytic activity
- cytotoxicity toward BEAS-2B [6]: no notable cytotoxicity
- cytotoxicity, HEK 293T [7]: no significant cytotoxicity
- cytotoxicity, HS-5 [8]: no significant cytotoxicity
- cytotoxicity, RAW264.7 [9]: no significant cytotoxicity
- cytotoxicity, DC2.4 [10]: no significant cytotoxicity
- MIC against MRE [11]: 16 µM (≈ 23.6 µg/mL)
- BLKR left in entire respiratory tract ([12]; ALI mice, single dose 18.42 μg per mouse, 12 hours after administration): ~10%
- pulmonary area under the curve relative to kidney ([12]; within 24 hours): > 154.13 times
- pulmonary area under the curve relative to liver ([12]; within 24 hours): more than 47.90 times
- monocyte infiltration in the alveolar site, histology ([13]; 128 or 256 μM, 50 μl twice): no monocyte infiltration was observed
- inflammatory cell infiltration in lung, histology ([13]; 512 or 1204 μM): inflammatory cell infiltration occurred in lung
- monocyte percentage in peripheral blood ([13]; all the tested concentrations, n = 3): no elevation of monocyte percentage
